Laboratory results as given in ChEMBL document CHEMBL4190346, “Structure-based design, synthesis, and biological evaluation of withaferin A-analogues as potent apoptotic inducers” (Eur J Med Chem, 2017).
The source made the active and inactive calls. No cut-off for these calls is given here.

Tests used:
MCF7 [1] = assay: Ratio of IC50 for cytotoxicity against human MCF7 cells using compound addition to cell culture cells in lag phase of growth and incubated for 48 hrs by MTT assay to IC50 for cytotoxicity against human MCF7 cells using compound addition to cell culture cells in log phase of growth and incubated for 48 hrs by MTT assay; assay type: functional
MCF7 [2] = assay: Cytotoxicity against human MCF7 cells assessed as reduction in cell viability using compound addition to cell culture cells in log phase of growth and incubated for 48 hrs by MTT assay; assay type: functional, cell-based; conditions: Homo sapiens, MCF7, 48 h; read-out: IC50
HeLa [3] = assay: Induction of apoptosis in human HeLa cells assessed as increase in caspase-3 activity by measuring pNA release level at 24 uM incubated for 4 hrs using c-DEVD-pNA substrate by colorimetric assay; assay type: functional
Method in brief: (§1)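 HeLa cells in DMEM with 10% FBS were exposed for 4 h (fixed 24 or 32 level for 8 h). Staurosporine for 4 h served as the positive control. Cells were lysed at 4 °C for 10 min and centrifuged, and supernatant protein was measured by Bradford. Caspase-3 activity was read colorimetrically as nmol pNA/min/mL, with treated/untreated OD ratios. Values are means ± SD of three independent experiments in triplicate.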

HeLa [4] = assay: Induction of apoptosis in human HeLa cells assessed as increase in caspase-3 activity by measuring pNA release level at 12 uM incubated for 4 hrs using c-DEVD-pNA substrate by colorimetric assay; assay type: functional; method in brief: as §1
HeLa [5] = assay: Induction of apoptosis in human HeLa cells assessed as increase in caspase-3 activity by measuring pNA release level at 16 uM incubated for 4 hrs using c-DEVD-pNA substrate by colorimetric assay; assay type: functional; method in brief: as §1
Vero [6] = assay: Cytotoxicity against African green monkey Vero cells assessed as reduction in cell viability using compound addition to cell culture cells in log phase of growth and incubated for 48 hrs by MTT assay; assay type: cell-based, Chlorocebus sabaeus; conditions: Chlorocebus sabaeus, Vero, 48 h; read-out: IC50
A549 [7] = assay: Cytotoxicity against human A549 cells assessed as reduction in cell viability using compound addition to cell culture cells in lag phase of growth and incubated for 48 hrs by MTT assay; assay type: functional, cell-based; conditions: Homo sapiens, A549, 48 h; read-out: IC50
HeLa [8] = assay: Induction of apoptosis in human HeLa cells assessed as reduction in cellular integrity at 32 uM incubated for 4 hrs by light microscopy
MCF7 [9] = assay: Cytotoxicity against human MCF7 cells assessed as reduction in cell viability using compound addition to cell culture cells in lag phase of growth and incubated for 48 hrs by MTT assay; assay type: functional, cell-based; conditions: Homo sapiens, MCF7, 48 h; read-out: IC50
A549 [10] = assay: Cytotoxicity against human A549 cells assessed as reduction in cell viability using compound addition to cell culture cells in log phase of growth and incubated for 48 hrs by MTT assay; assay type: functional, cell-based; conditions: Homo sapiens, A549, 48 h; read-out: IC50
Vero [11] = assay: Cytotoxicity against African green monkey Vero cells assessed as reduction in cell viability using compound addition to cell culture cells in lag phase of growth and incubated for 48 hrs by MTT assay; assay type: cell-based, Chlorocebus sabaeus; conditions: Chlorocebus sabaeus, Vero, 48 h; read-out: IC50
HeLa [12] = assay: Induction of apoptosis in human HeLa cells assessed as increase in caspase-3 activity by measuring pNA release level at 32 uM incubated for 4 hrs using c-DEVD-pNA substrate by colorimetric assay; assay type: functional; method in brief: as §1
HeLa [13] = assay: Cytotoxicity against human HeLa cells assessed as reduction in cell viability using compound addition to cell culture cells in lag phase of growth and incubated for 48 hrs by MTT assay; assay type: functional, cell-based; conditions: Homo sapiens, HeLa, 48 h; read-out: IC50
HeLa [14] = assay: Induction of apoptosis in human HeLa cells assessed as reduction in cellular adhesion at 32 uM incubated for 4 hrs by light microscopy
HeLa [15] = assay: Induction of apoptosis in human HeLa cells assessed as increase in caspase-3 activity by measuring pNA release level at 8 uM incubated for 4 hrs using c-DEVD-pNA substrate by colorimetric assay; assay type: functional; method in brief: as §1
HeLa [16] = assay: Cytotoxicity against human HeLa cells assessed as reduction in cell viability using compound addition to cell culture cells in log phase of growth and incubated for 48 hrs by MTT assay; assay type: functional, cell-based; conditions: Homo sapiens, HeLa, 48 h; read-out: IC50
HeLa [17] = assay: Induction of apoptosis in human HeLa cells assessed as […] by measuring pNA release level at 32 uM incubated for 8 hrs using c-DEVD-pNA substrate by colorimetric assay; assay type: functional, cell-based; method in brief: as §1
HeLa [18] = assay: Induction of apoptosis in human HeLa cells assessed increase in DNA fragmentation at 16 uM incubated for 12 hrs by ethidium bromide staining based agarose gel electrophoresis; assay type: functional, cell-based
Method in brief: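 HeLa cells were incubated with the compounds at varying concentrations for 12 or 24 h. Controls were DMSO (solvent) and staurosporine 2 µM (positive). Adherent and floating cells were pooled, centrifuged at 500 g and washed twice in cold PBS. Genomic DNA was extracted with a kit, run on 1.8% agarose, stained with ethidium bromide and viewed under UV.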

HeLa [19] = assay: Induction of cell cycle arrest in human HeLa cells assessed increase in subG1 phase accumulation at 24 uM incubated for 12 hrs by 33342 propidium iodide based flow cytometry relative to untreated control; assay type: functional
HeLa [20] = assay: Induction of apoptosis in human HeLa cells at 12 uM incubated for 4 hrs by annexin V and propidium iodide staining based flow cytometry; assay type: functional, cell-based
HeLa [21] = assay: Induction of apoptosis in human HeLa cells assessed increase in apoptotic nuclei formation at 8 uM incubated for 12 hrs by Hoechst 33342 staining based fluorescence microscopy; assay type: functional
HeLa [22] = assay: Induction of apoptosis in human HeLa cells at 10 uM incubated for 4 hrs by annexin V and propidium iodide staining based flow cytometry; assay type: functional, cell-based
HeLa [23] = assay: Induction of apoptosis in human HeLa cells assessed increase in phosphatidylserine externalization at 2 uM incubated for 4 hrs by annexin V and propidium iodide staining based flow cytometry; assay type: functional, cell-based
HeLa [24] = assay: Induction of cell cycle arrest in human HeLa cells assessed increase in hypoploid phase accumulation at 24 uM incubated for 12 hrs by […] propidium iodide based flow cytometry relative to untreated control; assay type: functional
HeLa [25] = assay: Induction of apoptosis in human HeLa cells assessed as increase in caspase-3 activity by measuring pNA release level at 24 uM incubated for 8 hrs using c-DEVD-pNA substrate by colorimetric assay; assay type: functional; method in brief: as §1
MCF7 (Homo sapiens) [26] = assay: Ratio of IC50 for cytotoxicity against human MCF7 cells incubated for 48 hrs to IC50 for cytotoxicity against human MCF7 cells incubated for 72 hrs
MCF7 (Homo sapiens) [27] = assay: as above; remark: listed apart in the source
MCF7 [28] = assay: Ratio of IC50 for cytotoxicity against human MCF7 cells incubated for 48 hrs to IC50 for cytotoxicity against human MCF7 cells incubated for 72 hrs; assay type: functional

| SMILES | Ratio IC50 (MCF7 [1]) | IC50 (MCF7 [2]) | Activity (HeLa [3]) | Activity (HeLa [4]) | Activity (HeLa [5]) | IC50 (Vero [6]) | IC50 (A549 [7]) | IC50 (MCF7 [9]) | IC50 (A549 [10]) | IC50 (Vero [11]) | Activity (HeLa [12]) | IC50 (HeLa [13]) | Activity (HeLa [15]) | IC50 (HeLa [16]) | Activity (HeLa [17]) | Activity (HeLa [18]) | fold change (FC) (HeLa [19]) | also measured |
| --- | --- | --- | --- | --- | --- | --- | --- | --- | --- | --- | --- | --- | --- | --- | --- | --- | --- | --- |
| CC1=C(COC(=O)c2ccccc2)C(=O)O[C@@H]([C@@H](C)[C@H]2CC[C@H]3[C@@H]4C[C@H]5O[C@]56C(=O)C=CC(=O)[C@]6(C)[C@H]4CC[C@]23C)C1 | >3 | 1.1 µM | 1.05 nmol/min/mL | 0.4 nmol/min/mL | 0.67 nmol/min/mL | 0.7 µM | 3.2 µM | 5.4 µM | 2.3 µM | 3.1 µM | 0.61 nmol/min/mL | 2.6 µM | 0.65 nmol/min/mL | 1.9 µM | – | – | – | Activity (HeLa [8]): Active; Activity (HeLa [14]): Active |
| CCCC(=O)OCC1=C(C)C[C@H]([C@@H](C)[C@H]2CC[C@H]3[C@@H]4C[C@H]5O[C@]56C(=O)C=CC(=O)[C@]6(C)[C@H]4CC[C@]23C)OC1=O | >3 | 2.8 µM | – | – | – | 2.1 µM | 6.7 µM | 11.5 µM | 4.3 µM | 3.8 µM | – | 8.3 µM | – | 7.9 µM | – | – | – | – |
| CC1=C(COC(=O)C(C)(C)C)C(=O)O[C@@H]([C@@H](C)[C@H]2CC[C@H]3[C@@H]4C[C@H]5O[C@]56[C@@H](O)C=CC(=O)[C@]6(C)[C@H]4CC[C@]23C)C1 | – | 0.4 µM | 1.04 nmol/min/mL | 0.61 nmol/min/mL | 0.78 nmol/min/mL | 0.5 µM | 1.8 µM | 0.3 µM | 2.1 µM | 0.4 µM | 0.93 nmol/min/mL | 0.8 µM | 0.26 nmol/min/mL | 1.7 µM | Active | Active | 4 - 6 | Activity (HeLa [20]): Active; Activity (HeLa [21]): 28% |
| CC1=C(COC(=O)c2ccoc2)C(=O)O[C@@H]([C@@H](C)[C@H]2CC[C@H]3[C@@H]4C[C@H]5O[C@]56[C@@H](O)C=CC(=O)[C@]6(C)[C@H]4CC[C@]23C)C1 | >3 | 1 µM | 1.01 nmol/min/mL | 0.68 nmol/min/mL | 0.62 nmol/min/mL | 0.7 µM | 2.3 µM | 3 µM | 3.3 µM | 2.8 µM | 1.63 nmol/min/mL | 2.5 µM | 0.44 nmol/min/mL | 1.1 µM | Active | – | – | – |
| CC(=O)OCC1=C(C)C[C@H]([C@@H](C)[C@H]2CC[C@H]3[C@@H]4C[C@H]5O[C@]56[C@@H](OC(C)=O)C=CC(=O)[C@]6(C)[C@H]4CC[C@]23C)OC1=O | – | – | 1.06 nmol/min/mL | 0.42 nmol/min/mL | 0.5 nmol/min/mL | – | – | – | – | – | 0.68 nmol/min/mL | – | 0.33 nmol/min/mL | – | – | Active | – | – |
| CC1=C(COC(=O)C(C)(C)C)C(=O)O[C@@H]([C@@H](C)[C@H]2CC[C@H]3[C@@H]4C[C@H]5O[C@]56[C@@H](OC(=O)C(C)(C)C)C=CC(=O)[C@]6(C)[C@H]4CC[C@]23C)C1 | – | 1.2 µM | 0.54 nmol/min/mL | 0.25 nmol/min/mL | 0.28 nmol/min/mL | 0.5 µM | 4.1 µM | 0.6 µM | 4.6 µM | 0.4 µM | 0.63 nmol/min/mL | 0.9 µM | 0.26 nmol/min/mL | 2.4 µM | Active | Active | 4 - 6 | Activity (HeLa [22]): Active; Activity (HeLa [21]): 15% |
| CC1=C(CO)C(=O)O[C@@H]([C@@H](C)[C@H]2CC[C@H]3[C@@H]4C[C@H]5O[C@]56[C@@H](O)C=CC(=O)[C@]6(C)[C@H]4CC[C@]23C)C1 [WITHAFERIN A] | 2.8 | 1.3 µM | 0.55 nmol/min/mL | 0.41 nmol/min/mL | 0.47 nmol/min/mL | 6.6 µM | – | – | 10.1 µM | – | 1.12 nmol/min/mL | – | 0.35 nmol/min/mL | 6.3 µM | – | – | 4 - 6 | Activity (HeLa [23]): Active; Activity (HeLa [24]): 11.3%; Activity (HeLa [25]): 0.6 to 1.9 nmol/min/mL |
| CCC(=O)OCC1=C(C)C[C@H]([C@@H](C)[C@H]2CC[C@H]3[C@@H]4C[C@H]5O[C@]56[C@@H](O)C=CC(=O)[C@]6(C)[C@H]4CC[C@]23C)OC1=O | – | 1.2 µM | 1.9 nmol/min/mL | 0.52 nmol/min/mL | 1.02 nmol/min/mL | 1 µM | 1.6 µM | 2.3 µM | 2.1 µM | 0.9 µM | 1.67 nmol/min/mL | 1.6 µM | 0.52 nmol/min/mL | 1.1 µM | Active | – | – | Ratio IC50 (MCF7 (Homo sapiens) [26]): >3; Ratio IC50 (MCF7 (Homo sapiens) [27]): >3; Ratio IC50 (MCF7 [28]): >3 |
